Laboratory results: ChEMBL document CHEMBL1132588, “Synthesis, CoMFA analysis, and receptor docking of 3,5-diacyl-2, 4-dialkylpyridine derivatives as selective A3 adenosine receptor antagonists” (J Med Chem, 1999)

Assays:
Adenosine receptor A1 [1] = target: T1, Adenosine receptor A1 (Rattus norvegicus, UniProt P25099); test: Displacement of specific [3H]-CGS- 21680R-PIA binding to Adenosine A1 receptor in rat brain membranes.; assay type: cell membranes; conditions: in the assay text read “[3H]R-PIA” for “[3H]-CGS- 21680R-PIA”
T1 sequence (P25099 whole entry): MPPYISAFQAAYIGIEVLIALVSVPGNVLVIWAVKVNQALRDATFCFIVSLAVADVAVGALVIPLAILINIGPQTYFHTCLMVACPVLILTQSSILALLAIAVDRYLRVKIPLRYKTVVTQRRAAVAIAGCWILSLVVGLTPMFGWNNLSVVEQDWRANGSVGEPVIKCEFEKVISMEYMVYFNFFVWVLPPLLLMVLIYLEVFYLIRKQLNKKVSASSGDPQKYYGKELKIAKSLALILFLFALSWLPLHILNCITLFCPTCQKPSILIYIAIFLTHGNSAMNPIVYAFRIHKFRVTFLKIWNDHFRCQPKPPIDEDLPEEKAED
Procedure, shortened: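 A1 binding used [3H]R-PIA on rat cerebral cortex membranes. Adenosine deaminase (3 units/mL) was included in membrane preparation, in a 30 min preincubation at 30 °C, and throughout radioligand incubation. Competitors were DMSO stocks diluted in buffer, with DMSO never above 2%.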

[2] = target: T2, Adenosine receptor A3 (Homo sapiens) (UniProt P0DMS8); test: Displacement of specific[125 I]AB-MECA binding at human Adenosine A3 receptor expressed in HEK cells at 10 e-4M; assay type: cell-based; conditions: HEK293
T2 sequence (whole entry): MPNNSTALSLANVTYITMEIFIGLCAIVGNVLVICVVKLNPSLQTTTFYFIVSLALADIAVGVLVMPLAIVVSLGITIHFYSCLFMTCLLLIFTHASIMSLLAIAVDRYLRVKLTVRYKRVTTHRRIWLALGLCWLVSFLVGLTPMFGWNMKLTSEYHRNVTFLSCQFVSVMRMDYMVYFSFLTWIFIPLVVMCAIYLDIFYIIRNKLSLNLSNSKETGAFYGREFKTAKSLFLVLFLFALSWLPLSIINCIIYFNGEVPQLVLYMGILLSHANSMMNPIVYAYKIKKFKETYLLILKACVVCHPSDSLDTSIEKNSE

[3] = target: Adenosine receptor A2a (Rattus norvegicus) (UniProt P30543); test: (§1) Displacement of specific [3H]-CGS- 21680 binding to Adenosine A2A receptor in rat striatal membranes; assay type: cell membranes; conditions: Membrane
Procedure, shortened: (§2)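 Rat striatal membranes labelled with [3H]CGS 21680 for A2A binding. Adenosine deaminase (3 units/mL) was present during membrane preparation, during a 30 min preincubation at 30 °C, and during radioligand incubation. Competitors were dissolved in DMSO and diluted in buffer (DMSO ≤2%).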

[4] = target: T2, Adenosine receptor A3 (Homo sapiens); test: (§3) Displacement of specific [125 I]AB-MECA binding at human Adenosine A3 receptor expressed in HEK cells; assay type: cell-based; conditions: HEK293
Adenosine receptor A2a = Adenosine receptor A2a (Rattus norvegicus, UniProt P30543); test: Inhibition of [3H]-CGS- 21680 binding to Adenosine A2A receptor in rat striatal membranes.; assay type: cell membranes, Membrane
Adenosine receptor A3 [5] = target: T3, Adenosine receptor A3 (Homo sapiens, UniProt P0DMS8); test: as §3; assay type: cell-based, HEK293
T3 sequence (P0DMS8 whole entry): T2 sequence (whole entry)
Procedure, shortened: (§4)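 Membranes from HEK-293 cells stably expressing human A3 receptor (clone HS-21a), or from CHO cells stably expressing rat A3 receptor (rat: n = 3-5), in 50 mM Tris, 10 mM Mg2+, 1 mM EDTA, pH 8.0. Membranes at 0.3 mg protein/mL with [125I]AB-MECA at 0.3 nM final. Nonspecific binding defined with R-PIA. Competitors were dissolved in DMSO (≤2% final) and tested at ≥5 concentrations spanning 3 log units. Bound ligand was separated by GF/B filtration with three buffer rinses; Ki was derived.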

Rattus norvegicus [6] = organism: Rattus norvegicus; test: Ratio of binding affinities for rat A1 receptor against human A3 receptor, [Ki(rA1) / Ki (hA3)].
Procedure, shortened: (§5)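 Ratio of Ki values from binding assays. For A3, [125I]AB-MECA (final 0.3 nM) bound membranes of HEK-293 cells expressing human A3 (clone HS-21a) or CHO cells expressing rat A3, in Tris/Mg2+/EDTA buffer at pH 8.0. For rat A1, [3H]R-PIA bound cerebral cortex membranes, with adenosine deaminase (3 units/mL) present, including a 30 min preincubation at 30 °C.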

Adenosine receptor A1 [7] = target: T1, Adenosine receptor A1; test: Displacement of specific [3H]R-PIA binding to Adenosine A1 receptor in rat brain membranes.
[8] = target: T4, Adenosine receptor A3 (Rattus norvegicus) (UniProt P28647); test: (§6) Displacement of specific [125I]AB-MECA binding at rat Adenosine A3 receptor stably expressed in CHO cells; assay type: cell-based
T4 sequence (whole entry): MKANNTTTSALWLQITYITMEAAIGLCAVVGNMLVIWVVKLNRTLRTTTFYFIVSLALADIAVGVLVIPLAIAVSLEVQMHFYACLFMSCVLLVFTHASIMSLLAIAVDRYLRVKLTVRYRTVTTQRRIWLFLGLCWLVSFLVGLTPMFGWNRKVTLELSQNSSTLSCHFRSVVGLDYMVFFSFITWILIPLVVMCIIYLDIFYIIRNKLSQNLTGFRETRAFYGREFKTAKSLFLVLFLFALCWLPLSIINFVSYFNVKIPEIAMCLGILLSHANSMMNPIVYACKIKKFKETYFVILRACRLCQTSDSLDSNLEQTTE
Procedure, shortened: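 Membranes from CHO cells stably expressing rat A3 receptor (0.3 mg protein/mL) were incubated with [125I]AB-MECA (final 0.3 nM) and test compound in 50 mM Tris, 10 mM Mg2+, 1 mM EDTA, pH 8.0. Compounds were dissolved in DMSO, with DMSO never exceeding 2%. At least five competitor concentrations spanning 3 orders of magnitude were tested. Nonspecific binding was defined with R-PIA. Bound ligand was collected by filtration over GF/B filters; n = 3-5.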

[9] = target: T2, Adenosine receptor A3 (Homo sapiens); test: as §3; assay type: cell-based; conditions: HEK293; concentration not given here; procedure, shortened: as §4
Rattus norvegicus [10] = organism: Rattus norvegicus; test: Ratio of the binding affinities against rat A3 receptor / human A3 receptor, Ki(rA1) / Ki (hA3).; procedure, shortened: as §5
Rattus norvegicus [11] = organism: Rattus norvegicus; test: Ratio of the binding affinities against rat A3 receptor / rat A3 receptor, Ki(rA1) / Ki (rA3).; procedure, shortened: as §5
[12] = target: Adenosine receptor A2a (Rattus norvegicus) (UniProt P30543); test: as §1; assay type: cell membranes; parameters: concentration or dose not given beside the values; conditions: Membrane, concentration not given here; procedure, shortened: as §2
Adenosine receptor A3 [13] = target: T5, Adenosine receptor A3 (Rattus norvegicus, UniProt P28647); test: as §6; assay type: cell-based
T5 sequence (P28647 whole entry): T4 sequence (whole entry)

[14] = target: Adenosine receptor A2a (Rattus norvegicus) (UniProt P30543); test: Displacement of specific [3H]-CGS- 21680 binding to Adenosine A2A receptor in rat striatal membranes at 10 e-4M; assay type: cell membranes; conditions: Membrane
[15] = target: Adenosine receptor A2a (Rattus norvegicus) (UniProt P30543); test: Displacement of specific [3H]-CGS- 21680 binding to Adenosine A2A receptor in rat striatal membranes at 10 e-5M; assay type: cell membranes; conditions: Membrane

Adenosine receptor A2a (Rattus norvegicus), sequence (P30543 whole entry): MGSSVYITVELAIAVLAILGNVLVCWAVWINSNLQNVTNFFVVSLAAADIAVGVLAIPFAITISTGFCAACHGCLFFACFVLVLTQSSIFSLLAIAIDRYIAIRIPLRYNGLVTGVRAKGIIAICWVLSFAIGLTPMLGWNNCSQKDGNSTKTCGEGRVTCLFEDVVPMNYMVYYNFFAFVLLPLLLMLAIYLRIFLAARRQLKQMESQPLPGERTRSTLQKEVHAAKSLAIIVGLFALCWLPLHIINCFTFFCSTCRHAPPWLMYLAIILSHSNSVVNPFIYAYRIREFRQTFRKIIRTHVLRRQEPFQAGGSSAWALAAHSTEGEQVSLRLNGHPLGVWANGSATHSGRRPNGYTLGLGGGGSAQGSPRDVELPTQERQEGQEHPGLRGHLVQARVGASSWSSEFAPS
Adenosine receptor A2a, sequence (P30543 whole entry): as above

| SMILES | Ki (Adenosine receptor A1 [1]) [µM] | pKi [4] | Ki (Adenosine receptor A3 [5]) [µM] | Ratio (Rattus norvegicus [6]) | Ki (Adenosine receptor A1 [7]) [µM] | Ratio (Rattus norvegicus [10]) | Ratio (Rattus norvegicus [11]) | further results |
| --- | --- | --- | --- | --- | --- | --- | --- | --- |
| CCCOC(=O)c1c(-c2ccccc2F)nc(CC)c(C(=O)SCC)c1CCC | – | 7.64 | 0.023 | 590 | 13.5 | – | – | Ki (Adenosine receptor A2a): 8.63 µM |
| CCCOC(=O)c1c(-c2ccccc2)nc(CCF)c(C(=O)SCC)c1CCC | 19.8 | – | – | – | – | < 1 | 76 | Ki (Adenosine receptor A2a): 30.8 µM; Ki [8]: 0.26 µM; inhibition [9]: 15% |
| CCCOC(=O)c1c(-c2ccccc2)nc(CC)c(C(=O)SCCCF)c1CCC | 12.6 | 7.08 | 0.0828 | 150 | – | 1.9 | 81 | Ki (Adenosine receptor A3 [13]): 0.156 µM; Displacement [3]: < 10% |
| CCCCCCSC(=O)c1c(CC)nc(-c2cccc(Cl)c2)c(C(=O)OCCC)c1CC | – | 6.66 | 0.22 | 510 | 113 | – | – | Displacement [14]: 10% |

Continued, in another order:

| Ki (Adenosine receptor A1 [1]) [µM] | pKi [4] | Ki (Adenosine receptor A3 [5]) [µM] | Ratio (Rattus norvegicus [6]) | Ki (Adenosine receptor A1 [7]) [µM] | Ratio (Rattus norvegicus [10]) | Ratio (Rattus norvegicus [11]) | SMILES | further results |
| --- | --- | --- | --- | --- | --- | --- | --- | --- |
| 5.24 | – | – | – | – | – | – | CCOC(=O)c1c(-c2ccccc2)nc(CC)c(C(=O)SCC)c1CCCN1C(=O)c2ccccc2C1=O | Displacement [2]: 28%; Displacement [3]: 10% |
| – | 6.71 | 0.193 | 68 | 13.2 | – | – | CCCc1c(C(=O)SCC)c(CCSC(C)=O)nc(-c2ccccc2)c1C(=O)OCC | inhibition [12]: 30% |
| – | 8.08 | – | 820 | – | 22 | 42 | CCCOC(=O)c1c(-c2ccccc2)nc(CC)c(C(=O)SCC)c1CC | Displacement [15]: 10% |
